Reference: ChEMBL document CHEMBL3734675, “Synthesis, antimycobacterial and antibacterial activity of fluoroquinolone derivatives containing an 3-alkoxyimino-4-(cyclopropylanimo)methylpyrrolidine moiety” (2015)
Values after ≈ are worked out from the molar mass of the structure shown.

Columns and labels:
Type in all cases: functional
[1] = test system: Staphylococcus epidermidis; assay: Potency index, ratio of ciprofloxacin MIC to compound MIC for methicillin-resistant Staphylococcus epidermidis 14-37
Klebsiella pneumoniae [2] = assay: Antibacterial activity against Klebsiella pneumoniae 14-2 after 18 to 24 hrs by two-fold serial dilution method
How it was run: (§1)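 Twofold serial dilution in agar media against Gram-positive and Gram-negative strains. Plates incubated at 35 °C for 18–24 h. MIC read as the lowest compound concentration giving complete inhibition of bacterial growth.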

Staphylococcus aureus [3] = assay: Antibacterial activity against methicillin-resistant Staphylococcus aureus 14-5 after 18 to 24 hrs by two-fold serial dilution method
How it was run: (§2)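 Agar media, standard twofold serial dilution. MIC is the lowest concentration giving complete inhibition of bacterial growth after incubation at 35 °C for 18–24 h. Ciprofloxacin and levofloxacin were run as comparators.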

Enterococcus faecium [4] = assay: Potency index, ratio of ciprofloxacin MIC to compound MIC for Enterococcus faecium 14-5
Staphylococcus aureus [5] = assay: Antibacterial activity against methicillin-sensitive Staphylococcus aureus 14-4 after 18 to 24 hrs by two-fold serial dilution method; how it was run: as §1
Enterococcus faecalis [6] = assay: Potency index, ratio of ciprofloxacin MIC to compound MIC for Enterococcus faecalis 14-2
Enterococcus faecalis [7] = assay: Potency index, ratio of levofloxacin MIC to compound MIC for Enterococcus faecalis 14-2
Enterococcus faecalis [8] = assay: Potency index, ratio of ciprofloxacin MIC to compound MIC for Enterococcus faecalis 14-1
Enterococcus faecium [9] = assay: Potency index, ratio of ciprofloxacin MIC to compound MIC for Enterococcus faecium 14-6
Pseudomonas aeruginosa [10] = assay: Antibacterial activity against Pseudomonas aeruginosa 14-15 after 18 to 24 hrs by two-fold serial dilution method; how it was run: as §1
Streptococcus pneumoniae = assay: Antibacterial activity against methicillin-resistant Streptococcus pneumoniae ATCC 19615 after 18 to 24 hrs by two-fold serial dilution method; how it was run: as §2
Staphylococcus aureus [11] = assay: Antibacterial activity against Staphylococcus aureus CMCC 26003 after 18 to 24 hrs by two-fold serial dilution method; how it was run: as §1
[12] = test system: Staphylococcus epidermidis; assay: Antibacterial activity against methicillin-sensitive Staphylococcus epidermidis 14-2 after 18 to 24 hrs by two-fold serial dilution method; how it was run: as §1
Klebsiella pneumoniae [13] = assay: Antibacterial activity against extended-spectrum beta-lactamase producing Klebsiella pneumoniae 14-18 after 18 to 24 hrs by two-fold serial dilution method; how it was run: as §1
[14] = test system: Staphylococcus epidermidis; assay: Potency index, ratio of levofloxacin MIC to compound MIC for methicillin-resistant Staphylococcus epidermidis 14-39
Pseudomonas aeruginosa [15] = assay: Antibacterial activity against Pseudomonas aeruginosa 14-14 after 18 to 24 hrs by two-fold serial dilution method; how it was run: as §1
[16] = test system: Staphylococcus epidermidis; assay: Potency index, ratio of ciprofloxacin MIC to compound MIC for methicillin-resistant Staphylococcus epidermidis 14-21
[17] = test system: Mycobacterium tuberculosis; assay: Antimycobacterial activity against Mycobacterium tuberculosis H37Rv ATCC 27294 incubated for 7 days by microplate Alamar Blue assay; conditions: H37Rv ATCC 27294, 168 h
How it was run: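 Fluorescence read-out. MIC is the lowest concentration that reduces fluorescence by at least 90% relative to the mean of replicate bacterium-only controls. Isoniazid and rifampicin were included as reference drugs.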

[18] = test system: Staphylococcus epidermidis; assay: Antibacterial activity against methicillin-resistant Staphylococcus epidermidis 14-39 after 18 to 24 hrs by two-fold serial dilution method; how it was run: as §2
Escherichia coli [19] = assay: Antibacterial activity against extended-spectrum beta-lactamase producing Escherichia coli 14-1 after 18 to 24 hrs by two-fold serial dilution method; how it was run: as §1
Escherichia coli [20] = assay: Antibacterial activity against extended-spectrum beta-lactamase producing Escherichia coli 14-2 after 18 to 24 hrs by two-fold serial dilution method; how it was run: as §1
Enterococcus faecium [21] = assay: Antibacterial activity against Enterococcus faecium 14-6 after 18 to 24 hrs by two-fold serial dilution method; how it was run: as §1
Enterococcus faecalis [22] = assay: Antibacterial activity against Enterococcus faecalis 14-1 after 18 to 24 hrs by two-fold serial dilution method; how it was run: as §1
[23] = test system: Staphylococcus epidermidis; assay: Antibacterial activity against methicillin-resistant Staphylococcus epidermidis 14-21 after 18 to 24 hrs by two-fold serial dilution method; how it was run: as §2
Staphylococcus aureus [24] = assay: Antibacterial activity against methicillin-sensitive Staphylococcus aureus 14-1 after 18 to 24 hrs by two-fold serial dilution method; how it was run: as §1
Escherichia coli [25] = assay: Antibacterial activity against Escherichia coli 14-2 after 18 to 24 hrs by two-fold serial dilution method; how it was run: as §1
Enterococcus faecalis [26] = assay: Antibacterial activity against Enterococcus faecalis 14-2 after 18 to 24 hrs by two-fold serial dilution method; how it was run: as §1
Enterococcus faecium [27] = assay: Potency index, ratio of levofloxacin MIC to compound MIC for Enterococcus faecium 14-6
Pseudomonas aeruginosa [28] = assay: Antibacterial activity against Pseudomonas aeruginosa 14-9 after 18 to 24 hrs by two-fold serial dilution method; how it was run: as §1
Staphylococcus aureus [29] = assay: Potency index, ratio of levofloxacin MIC to compound MIC for methicillin-resistant Staphylococcus aureus 14-5
Escherichia coli [30] = assay: Antibacterial activity against Escherichia coli 14-1 after 18 to 24 hrs by two-fold serial dilution method; how it was run: as §1
[31] = test system: Staphylococcus epidermidis; assay: Potency index, ratio of levofloxacin MIC to compound MIC for methicillin-resistant Staphylococcus epidermidis 14-37
[32] = test system: Staphylococcus epidermidis; assay: Antibacterial activity against methicillin-resistant Staphylococcus epidermidis 14-37 after 18 to 24 hrs by two-fold serial dilution method; how it was run: as §2
[33] = test system: Staphylococcus epidermidis; assay: Potency index, ratio of levofloxacin MIC to compound MIC for methicillin-resistant Staphylococcus epidermidis 14-22
Klebsiella pneumoniae [34] = assay: Antibacterial activity against extended-spectrum beta-lactamase producing Klebsiella pneumoniae 14-19 after 18 to 24 hrs by two-fold serial dilution method; how it was run: as §1
[35] = test system: Staphylococcus epidermidis; assay: Antibacterial activity against methicillin-resistant Staphylococcus epidermidis 14-22 after 18 to 24 hrs by two-fold serial dilution method; how it was run: as §2
Enterococcus faecium [36] = assay: Antibacterial activity against Enterococcus faecium 14-5 after 18 to 24 hrs by two-fold serial dilution method; how it was run: as §1
Enterococcus faecium [37] = assay: Potency index, ratio of levofloxacin MIC to compound MIC for Enterococcus faecium 14-2
[38] = test system: Staphylococcus epidermidis; assay: Potency index, ratio of ciprofloxacin MIC to compound MIC for methicillin-resistant Staphylococcus epidermidis 14-39
Klebsiella pneumoniae [39] = assay: Antibacterial activity against Klebsiella pneumoniae 14-1 after 18 to 24 hrs by two-fold serial dilution method; how it was run: as §1
Staphylococcus aureus [40] = assay: Antibacterial activity against methicillin-sensitive Staphylococcus aureus 14-3 after 18 to 24 hrs by two-fold serial dilution method; how it was run: as §1
Staphylococcus aureus [41] = assay: Potency index, ratio of levofloxacin MIC to compound MIC for methicillin-resistant Staphylococcus aureus 14-4
Escherichia coli [42] = assay: Antibacterial activity against Escherichia coli ATCC 25922 after 18 to 24 hrs by two-fold serial dilution method; how it was run: as §1
Staphylococcus aureus [43] = assay: Potency index, ratio of ciprofloxacin MIC to compound MIC for methicillin-resistant Staphylococcus aureus 14-4
Pseudomonas aeruginosa [44] = assay: Antibacterial activity against Pseudomonas aeruginosa ATCC 27853 after 18 to 24 hrs by two-fold serial dilution method; how it was run: as §1
Enterococcus faecium [45] = assay: Antibacterial activity against Enterococcus faecium 14-2 after 18 to 24 hrs by two-fold serial dilution method; how it was run: as §1
Enterococcus faecium [46] = assay: Potency index, ratio of levofloxacin MIC to compound MIC for Enterococcus faecium 14-5
Staphylococcus aureus [47] = assay: Antibacterial activity against methicillin-resistant Staphylococcus aureus 14-4 after 18 to 24 hrs by two-fold serial dilution method; how it was run: as §2
Enterococcus faecalis [48] = assay: Potency index, ratio of levofloxacin MIC to compound MIC for Enterococcus faecalis 14-1
Klebsiella pneumoniae [49] = assay: Antibacterial activity against Klebsiella pneumoniae 14-4 after 18 to 24 hrs by two-fold serial dilution method; how it was run: as §1
Enterococcus faecium [50] = assay: Potency index, ratio of ciprofloxacin MIC to compound MIC for Enterococcus faecium 14-2
Klebsiella pneumoniae [51] = assay: Antibacterial activity against extended-spectrum beta-lactamase producing Klebsiella pneumoniae 14-17 after 18 to 24 hrs by two-fold serial dilution method; how it was run: as §1
Staphylococcus aureus [52] = assay: Potency index, ratio of ciprofloxacin MIC to compound MIC for methicillin-resistant Staphylococcus aureus 14-5
Klebsiella pneumoniae [53] = assay: Antibacterial activity against Klebsiella pneumoniae 14-3 after 18 to 24 hrs by two-fold serial dilution method; how it was run: as §1
Pseudomonas aeruginosa [54] = assay: Antibacterial activity against Pseudomonas aeruginosa 14-16 after 18 to 24 hrs by two-fold serial dilution method; how it was run: as §1
[55] = test system: Staphylococcus epidermidis; assay: Potency index, ratio of levofloxacin MIC to compound MIC for methicillin-resistant Staphylococcus epidermidis 14-21
[56] = test system: Staphylococcus epidermidis; assay: Potency index, ratio of ciprofloxacin MIC to compound MIC for methicillin-resistant Staphylococcus epidermidis 14-22

CO/N=C1/CN(c2c(F)cc3c(=O)c(C(=O)O)cn4c3c2OC[C@@H]4C)CC1(C)CNC1CC1 (some centres not stated)
Ratio [1]: 2 | MIC (Klebsiella pneumoniae [2]): 16 µg/mL (≈ 34.9 µM) | MIC (Staphylococcus aureus [3]): 4 µg/mL (≈ 8.72 µM) | Ratio (Enterococcus faecium [4]): 2 | MIC (Staphylococcus aureus [5]): 0.015 µg/mL (≈ 0.0327 µM) | Ratio (Enterococcus faecalis [6]): 2 | Ratio (Enterococcus faecalis [7]): 2 | Ratio (Enterococcus faecalis [8]): 2 | Ratio (Enterococcus faecium [9]): 2 | MIC (Pseudomonas aeruginosa [10]): 32 µg/mL (≈ 69.8 µM) | MIC (Streptococcus pneumoniae): 0.5 µg/mL (≈ 1.09 µM) | MIC (Staphylococcus aureus [11]): < 0.008 µg/mL | MIC [12]: 8 µg/mL (≈ 17.4 µM) | MIC (Klebsiella pneumoniae [13]): 16 µg/mL (≈ 34.9 µM) | Ratio [14]: 2 | MIC (Pseudomonas aeruginosa [15]): 32 µg/mL (≈ 69.8 µM) | Ratio [16]: 2 | MIC90 [17]: 0.64 µg/mL (≈ 1.4 µM) | MIC [18]: 2 µg/mL (≈ 4.36 µM) | MIC (Escherichia coli [19]): 4 µg/mL (≈ 8.72 µM) | MIC (Escherichia coli [20]): > 128 µg/mL | MIC (Enterococcus faecium [21]): 8 µg/mL (≈ 17.4 µM) | MIC (Enterococcus faecalis [22]): 8 µg/mL (≈ 17.4 µM) | MIC [23]: 4 µg/mL (≈ 8.72 µM) | MIC (Staphylococcus aureus [24]): 2 µg/mL (≈ 4.36 µM) | MIC (Escherichia coli [25]): 64 µg/mL (≈ 140 µM) | MIC (Enterococcus faecalis [26]): 0.5 µg/mL (≈ 1.09 µM) | Ratio (Enterococcus faecium [27]): 2 | MIC (Pseudomonas aeruginosa [28]): 8 µg/mL (≈ 17.4 µM) | Ratio (Staphylococcus aureus [29]): 2 | MIC (Escherichia coli [30]): 64 µg/mL (≈ 140 µM) | Ratio [31]: 2 | MIC [32]: 2 µg/mL (≈ 4.36 µM) | Ratio [33]: 2 | MIC (Klebsiella pneumoniae [34]): 32 µg/mL (≈ 69.8 µM) | MIC [35]: 2 µg/mL (≈ 4.36 µM) | MIC (Enterococcus faecium [36]): 4 µg/mL (≈ 8.72 µM) | Ratio (Enterococcus faecium [37]): 2 | Ratio [38]: 2 | MIC (Klebsiella pneumoniae [39]): 16 µg/mL (≈ 34.9 µM) | MIC (Staphylococcus aureus [40]): 0.015 µg/mL (≈ 0.0327 µM) | Ratio (Staphylococcus aureus [41]): 2 | MIC (Escherichia coli [42]): 2 µg/mL (≈ 4.36 µM) | Ratio (Staphylococcus aureus [43]): 2 | MIC (Pseudomonas aeruginosa [44]): 16 µg/mL (≈ 34.9 µM) | MIC (Enterococcus faecium [45]): 4 µg/mL (≈ 8.72 µM) | Ratio (Enterococcus faecium [46]): 2 | MIC (Staphylococcus aureus [47]): 4 µg/mL (≈ 8.72 µM) | Ratio (Enterococcus faecalis [48]): 2 | MIC (Klebsiella pneumoniae [49]): > 128 µg/mL | Ratio (Enterococcus faecium [50]): 2 | MIC (Klebsiella pneumoniae [51]): 16 µg/mL (≈ 34.9 µM) | Ratio (Staphylococcus aureus [52]): 2 | MIC (Klebsiella pneumoniae [53]): 128 µg/mL (≈ 279 µM) | MIC (Pseudomonas aeruginosa [54]): 32 µg/mL (≈ 69.8 µM) | Ratio [55]: 2 | Ratio [56]: 2
